≈ marks a conversion by molar mass, not a printed value. Calls of active or inactive are those of the source. The calls are words filed in the database; no cut-off is given here.

Type in all cases: functional
The subject of one test is KB. As to the kind of experiment: Cytotoxicity against human KB cells assessed as growth inhibition. The note with it: for EC50: Homo sapiens, KB, read-out: ED50 (the source's name). An outline of the steps: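 KB cell culture run under standard National Cancer Institute Division of Cancer Treatment protocols. Compounds were dissolved in water or propylene glycol as vehicle, depending on the compound. ED50 is the dose that inhibits growth to 50% of control growth, in μg/ml.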

Test [1] has as its system P388. As to the kind of experiment: Antitumor activity against mouse P388 cells allografted in mouse assessed as increase in life span at 400 mg/kg, ip qd administered on day 1 to day 9 relative to control. As to conditions: route intraperitoneal. An outline of the steps:
(§1)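 NCI Division of Cancer Treatment standard P-388 lymphocytic leukaemia protocol in mice. Drug given intraperitoneally once daily on days 1–9, with dose in mg/kg. The vehicle was water, saline or propylene glycol depending on the compound. T/C = (mean or median survival of treated ÷ control survival) × 100.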

The test system of test [2] is P388. As to the kind of experiment: Antitumor activity against mouse P388 cells allografted in mouse assessed as increase in life span at 0.3 mg/kg, ip qd administered on day 1 to day 9 relative to control. As to conditions: route intraperitoneal. An outline of the steps: as §1
Test [3] relates to P388. The test can be described thus: Antitumor activity against mouse P388 cells allografted in mouse assessed as increase in life span at 6.25 mg/kg, ip qd administered on day 1 to day 9 relative to control. The note with it: route intraperitoneal. In short, it runs like this:
as §1

Test [4] concerns P388. The test can be described thus: Antitumor activity against mouse P388 cells allografted in mouse assessed as increase in life span at 38.4 mg/kg, ip qd administered on day 1 to day 9 relative to control. As to conditions: route intraperitoneal. An outline of the steps: as §1
The test system of test [5] is P388. As to the kind of experiment: Antitumor activity against mouse P388 cells allografted in mouse assessed as increase in life span at 5 mg/kg, ip qd administered on day 1 to day 9 relative to control. The note with it: route intraperitoneal. An outline of the steps:
as §1

Test [6] has as its system P388. The test can be described thus: Antitumor activity against mouse P388 cells allografted in mouse assessed as increase in life span at 100 mg/kg, ip qd administered on day 1 to day 9 relative to control. As to conditions: route intraperitoneal. An outline of the steps:
as §1

Test [7] deals with P388. As to the kind of experiment: Antitumor activity against mouse P388 cells allografted in mouse assessed as increase in life span at 256 mg/kg, ip qd administered on day 1 to day 9 relative to control. As to conditions: route intraperitoneal. An outline of the steps: as §1
For test [8], the system named is P388. As to the kind of experiment: Antitumor activity against mouse P388 cells allografted in mouse assessed as increase in life span at 40 mg/kg, ip qd administered on day 1 to day 9 relative to control. The note with it: route intraperitoneal. In short, it runs like this:
as §1

For orientation: T/C means the ratio of treated to control. Consider `Cc1[nH]c(=O)[nH]c(=O)c1/C=C/C(=O)NC(CO)CSC(C)C` (stereo not given), for which, in the test on KB, the EC50 is over 100 µg/mL. Besides, in the test on P388 [1], the T/C was 89%. `CSC[S+]([O-])C[C@H](CO)NC(=O)/C=C/c1c(C)[nH]c(=O)[nH]c1=O` (stereo not given in full): the EC50 with KB worked out at 0.08 µg/mL (≈ 0.221 µM). For the same compound, the T/C in the test on P388 [2] was 156%. On to `CCCCCCCCCC[S+]([O-])CC(CO)NC(=O)/C=C/c1c(C)nc(O)nc1O` (racemic), for which the T/C in the test on P388 [3] stood at 153%.

For `CSCSCC(CO)NC(=O)/C=C/c1c(C)nc(O)nc1O` (racemic) [listing 1 of 2 here], the T/C in the test on P388 [4] amounted to 92%. On to `CCCC[S+]([O-])CC(CO)NC(=O)/C=C/c1c(C)[nH]c(=O)[nH]c1=O` (racemic), for which the EC50 in the test on KB was 1.2 µg/mL (≈ 3.36 µM). Moreover, the T/C in the test with P388 [5] worked out at 161%. With `CCCCCCCCCCSCC(CO)NC(=O)/C=C/c1c(C)[nH]c(=O)[nH]c1=O` (racemic), in the test on P388 [6], the T/C is given as 155%. Consider `CSCC(CO)NC(=O)/C=C/c1c(C)[nH]c(=O)[nH]c1=O` (racemic), for which the T/C in the test with P388 [1] (400 mg/kg) is listed as 88%. With `Cc1[nH]c(=O)[nH]c(=O)c1/C=C/C(=O)NC(CO)C[S+](C)[O-].O` (racemic), the ED50 in the test on KB is 1.5 µg/mL. For the same compound, the T/C in the test on P388 [7] was 137%. `Cc1[nH]c(=O)[nH]c(=O)c1/C=C/C(=O)NC(CO)C[S+]([O-])C[S+](C)[O-].O` (racemic): the EC50 in the test with KB was found to be 2.4 µg/mL. The T/C in the test with P388 [5] turned out to be 137%.

As to `CSCSCC(CO)NC(=O)/C=C/c1c(C)nc(O)nc1O` (racemic) [listing 2 of 2 here], the ED50 result in the test with KB was “inactive”. Take `CSCSCC(CO)NC(=O)/C=C/c1c(C)nc(O)nc1O` (single isomer, unassigned; (+)): in the test with KB, the ED50 turned out to be 13 µg/mL (≈ 37.6 µM). Moreover, in the test with P388 [1] (400 mg/kg), the T/C came to 14%. Regarding `CSCSCC(CO)NC(=O)/C=C/c1c(C)nc(O)nc1O` (single isomer, unassigned; (-)), the ED50 in the test on KB was over 100 µg/mL. Also, the T/C with P388 [1] (400 mg/kg) was determined as 86%. As for `CSCC(CO)NC(=O)/C=C/c1c(C)[nH]c(=O)[nH]c1=O` (single isomer, unassigned; (-)), the EC50 with KB is over 100 µg/mL. In addition, in the test on P388 [1] (400 mg/kg), the T/C is given as 69%. As for `Cc1[nH]c(=O)[nH]c(=O)c1/C=C/C(=O)NC(CO)CSCc1ccccc1` (single isomer, unassigned; (-)), the EC50 in the test with KB was over 100 µg/mL. The T/C in the test with P388 [1] is given as 95%. `CCCCSCC(CO)NC(=O)/C=C/c1c(C)[nH]c(=O)[nH]c1=O` (single isomer, unassigned; (-)): in the test with KB, the EC50 came out at 27 µg/mL (≈ 79.1 µM). As to `Cc1[nH]c(=O)[nH]c(=O)c1/C=C/C(=O)NC(CO)C[S+]([O-])Cc1ccccc1.O` (single isomer, unassigned; (-)), the EC50 in the test on KB is 88 µg/mL. Also, the T/C in the test with P388 [1] was 93%. `Cc1[nH]c(=O)[nH]c(=O)c1/C=C/C(=O)NC(CO)C[S+]([O-])C(C)C.O` (single isomer, unassigned; (-)): the EC50 with KB was over 100 µg/mL. Also, in the test with P388 [1], the T/C is given as 113%. For `Cc1[nH]c(=O)[nH]c(=O)c1/C=C/C(=O)NC(CO)C[S+](C)[O-].O` (stereo in doubt; 10c), in the test on KB, the ED50 is over 100 µg/mL. For the same compound, in the test on P388 [8], the T/C turned out to be 100%.

Source of the values: ChEMBL document CHEMBL3244300, “Pyrimidinylpropenamides as antitumor agents. Analogues of the antibiotic sparsomycin” (1977).
